# The list is not random: actives were taken first. Their share in the collection is about 4%.
# GPR7 antag: antagonists of human GPR7 (neuropeptides B/W receptor 1); 290,000 compounds, 1.1% hits; GPR7-expressing cells, fluorescence antagonist assay; inhibition, % at 4.4 µM; P48145; in the data active means inhibition above about 16%, passing the limit was not always enough;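 further: cells stimulated with the agonist NPW; 0% = agonist with vehicle and 100% = vehicle without agonist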
# TAAR1 antag: human TAAR1 antagonism. Q96RJ0. 360,000 compounds, 1.5% hits. inhibition, % at 3 µM. CHO RD-HGA16 TAAR1, Fluo-8 calcium fluorescence, antagonist;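 active means inhibition above a per-plate cutoff, the mean inhibition of test compounds on that plate plus 3 SD, cut at about 49% in these data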;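 further: 0% = DMSO plus EC80 beta-PEA response and 100% = DMSO alone without agonist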
#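 Test system: CHO RD-HGA16 cells bearing hTAAR1 | Reagent: β-PEA, EC80 | Compound dosing: 3 µM, single point | Schedule: Dye loading 75 min at 37 °C, then 30 min room temperature | Signal: Calcium fluorescence with Fluo-8 | Evaluation: Percent inhibition of PEA-evoked calcium signal, max/basal emission ratio | Control set: DMSO-only wells and EC80 β-PEA-stimulated wells | Repeats: Singlicate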
# TAAR1 agonist: agonists of human TAAR1; Q96RJ0; CHO RD-HGA16 TAAR1, Fluo-8 calcium fluorescence; vehicle wells 0%, saturating PEA agonist 100%; activation, % at 3 µM; 360,000 compounds, 0.99% hits; AID 624467;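 active means activation above the mean activation of all test compounds in the run plus 3 SD, cut at about 38% in these data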
#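 test system = CHO RD-HGA16 cells carrying human TAAR1 plus Gα16 | schedule = 17-24 h seeding, 75 min 37 °C dye, 30 min RT | compound dosing = 3 µM single concentration | control set = DMSO and PEA EC100 | replicates = n 1 | signal = Fluo-8 fluorescence, 5 s baseline then 140 s kinetic read | measure = percent activation vs PEA EC100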
# MPTP block: blocks calcium-induced mitochondrial swelling | isolated mouse mitochondria, Ca2+ swelling absorbance, 30 min | inhibition, % at 10 µM | 360,000 compounds, 1.4% hits;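 active means inhibition of 50% or more, scaled per plate between neutral and stimulator controls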;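 further: 0% = DMSO wells given calcium and 100% = 1 mM EGTA wells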
# DAGLB inh: blocks human DAGLB lipase activity; HEK293T DAGLB membrane lysate, EnzChek fluorogenic substrate; 340,000 compounds, 0.059% hits; inhibition, % at 5.17 µM; in the data active means inhibition above about 34%;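 further: 0% = enzyme with vehicle and 100% = wells lacking enzyme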
# GPR7 antag cf: human GPR7 antagonism, confirmation assay | 2,400 compounds, 52% hits | inhibition, % at 4.4 µM | shares compounds with GPR7 antag | GPR7-expressing cells, calcium fluorescence antagonist mode; in the data active means inhibition above about 24%;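 further: stimulated with the GPR7 agonist NPW; 0% = agonist plus vehicle and 100% = vehicle alone without agonist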
# MCHR1 antag: antagonizes human MCHR1, a GPR7 antagonist counter-screen; shares compounds with GPR7 antag; MCHR1-expressing cells, fluorescence antagonist assay; inhibition, % at 4.4 µM; 2,400 compounds, 62% hits; in the data active means inhibition above about 22%;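 further: 0% = vehicle with agonist and 100% = vehicle without agonist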
# Numbers without * were called inactive; · = not tested or not shown.
SMILES,GPR7 antag,TAAR1 antag,TAAR1 agonist,MPTP block,DAGLB inh,GPR7 antag cf,MCHR1 antag
COc1cc(F)ccc1-c1csc(C(O)(c2ccccc2)C(F)(F)F)n1 (centres undefined),·,7.8,-1.3,-0.1,·,·,·
Cc1cccc(N2CCN(S(=O)(=O)c3ccc4c(c3)CC(C)N4C(=O)C3CC3)CC2)c1C (centres undefined),27.8*,-31.6,1.7,5.8,-8.9,28.9*,43.8*
Cc1cc(C)nc(N/N=C/c2ccccc2Cl)n1,22.8*,-9.6,1.7,1.2,·,2.5,8.5
NC(N)=N/N=C/c1cccc([N+](=O)[O-])c1O,-13.9,1.4,3.7,-0.3,1.7,·,·
CCCCOCCCNC(=O)C[C@@H]1C[C@@]2(C(=O)OCC)CCCC=C2N(Cc2ccc(Cl)cc2Cl)C1=O,·,-9.4,-0.9,-0.4,·,·,·
COc1ccccc1N1CCN(C(=O)COc2ccc(Cl)cc2Br)CC1,28.4*,3.0,0.9,-0.6,-9.8,47.7*,46.9*
COc1ccccc1NS(=O)(=O)c1ccc(C(=O)N2CCCC(C(F)(F)F)C2)cc1 (centres undefined),·,8.1,15.2,-0.4,-1.7,·,·
COc1cccc(CNC(=O)C2=Cc3cccc(OC)c3OC2)c1,33.5*,-2.3,1.9,-0.3,-3.0,3.6,20.9
CN(C(=O)COC(=O)c1cc(S(=O)(=O)N2CCOCC2)c(Cl)cc1Cl)C1CCS(=O)(=O)C1 (centres undefined),25.7*,9.9,1.3,-0.6,1.0,-7.4,8.9
CC(=O)OCC(=O)NCC1CCN(C(=O)C(=O)c2cc3ccccc3o2)CC1,·,-16.9,0.0,·,·,·,·
CN(C)C(=O)c1cc2cc([N+](=O)[O-])ccc2s1,26.4*,-0.3,6.7,1.1,-0.8,-12.8,11.7
COc1ccc(-c2cc(C(=O)N(C)CCc3ccc(OC)c(OC)c3)c3ccccc3n2)cc1,-8.2,49.4*,12.1,0.9,-4.5,·,·
CCCNC(=O)c1ccc(CN2CCc3ccccc3C2)cc1,-8.3,5.6,6.0,-3.0,-1.4,·,·
CCCNC(=O)c1ccccc1NS(=O)(=O)c1ccc(OC)c(OC)c1,-7.8,12.8,1.3,1.6,-3.4,·,·
CC1(C)CC(=O)C/C(=N/NC(=O)COc2ccc3ccccc3c2Br)C1,104.3*,-20.6,2.7,0.9,2.8,-1.2,1.3
CCC(C)(C)NC(=O)c1cc(S(=O)(=O)N2CCc3ccccc32)cn1C,21.1*,-1.1,-0.2,13.4,-4.0,9.7,35.4*
O=C(Nc1ccc(Cl)cc1)c1cccc(NC2=NC3CS(=O)(=O)CC3S2)c1 (centres undefined),24.1*,-16.6,1.8,-1.4,1.0,-3.3,0.0
Nc1cccc(-c2nc3ccc(C(=O)c4ccccc4)cc3[nH]2)c1,42.7*,17.4,3.0,1.8,-0.7,27.3*,63.0*
O=C(CCc1c[nH]c2ccccc12)Nc1ccc(Nc2ccccc2)cc1,·,36.3,6.5,·,·,·,·
CC(=O)N(Cc1ccco1)C1(C(=O)NC2CCCCC2)CCCCC1,15.5,-6.8,0.4,0.6,0.5,·,·
CSc1nsc(SCC(=O)Nc2ccc(C(N)=O)cc2)n1,1.2,8.8,1.5,-0.4,0.4,·,·
CN(C)/C=C1/Sc2ccccc2C1=O,-5.4,-6.3,0.3,-1.1,1.1,·,·
O=C(Cc1cccs1)N(Cc1cccs1)C1(C(=O)NC2CCCC2)CCCCC1,46.9*,12.2,8.2,0.8,-3.6,37.5*,50.5*
COc1ccc(NS(=O)(=O)c2ccc(NC(=O)CCNS(=O)(=O)c3ccc(C)cc3)cc2)cc1,26.6*,14.4,10.5,3.2,-0.1,60.7*,50.2*
COc1cc(C(=O)NCc2nnc(SCC(=O)N3CCCCCC3)o2)cc(OC)c1OC,-8.6,-40.0,1.7,-0.1,-4.9,·,·
CCOc1cc(/C=C2\NC(=O)NC2=O)ccc1OC(C)C(=O)O (centres undefined),32.4*,5.4,-0.4,-0.5,1.6,-15.7,-8.1
C[C@H](O)[C@@H]1C(=O)N2CCc3c([nH]c4c(-c5ccc6c(c5)OCO6)cccc34)[C@@H]2C[C@@H]1N(C)C(=O)NC1CCCCC1,·,24.9,1.4,·,·,·,·
